High-throughput results deposited in PubChem BioAssay by Johns Hopkins Ion Channel Center.
The list is not random: actives were taken first. Their share in the collection is about 2.3%.
TRPC4 potent = positive allosteric modulators of TRPC4, primary screen, cell-based, mouse TRPC4beta, HEK293 mu-opioid, Fluo-4 calcium | DAMGO EC20, Fluo-4 Ca2+ flux; stronger effect = higher value | B-score at 10 µM | hit rate 0.42% among 310,000 | AID 2227, 2009;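 active = B-score of calcium response area above 5 SD of library B-scores, with initial fluorescence ratio within 5 SD of library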;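 note: B-score of integrated fluorescence ratio over time as area under calcium response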
TRPC4 act = activators of mouse TRPC4 channel, primary screen, Fluo4 calcium, HEK293 TRPC4beta/mu-opioid cells; Short transient receptor potential channel 4 (Mus musculus), Q9QUQ5; Fluo4 calcium fluorescence; stronger effect = higher value; B-score at 10 µM; hit rate 0.49% among 310,000;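 active = B-score above 5 SD of library B-scores, and initial fluorescence ratio not above library mean plus 5 SD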;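 note: positive B-score marks a calcium rise read as TRPC4 activation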
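Assay system: HEK293 cells stably co-expressing mouse TRPC4beta and mu-opioid receptor / Timing: Fluo4 dye loading 45 min at room temperature, 110 s recording / Signal: Fluo4 calcium-sensitive dye fluorescence, kinetic, 1 Hz baseline / Read-out: integrated baseline-normalised fluorescence ratio, converted to per-well B score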
TRPC6 inhibitor = mouse TRPC6 channel inhibitors, primary screen, cell-based, HEK293, membrane potential dye | Short transient receptor potential channel 6 (Mus musculus), Q61143 | ACh-evoked depolarization; stronger effect = lower value | hit rate 1.1% among 310,000 | AID 2553, 2010 | B-score at 10 µM;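 active = B-score under library mean minus 3 SD, initial fluorescence not abnormally high, positive integrated signal ratio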;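 note: B-score derived from integrated fluorescence ratio over the kinetic read; more negative B-score means stronger inhibition of depolarization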
TRPC6 activator = mouse TRPC6 channel activators, primary screen, cell-based, HEK293, membrane potential dye | Short transient receptor potential channel 6 (Mus musculus), Q61143 | HEK293-TRPC6 membrane potential dye fluorescence; stronger effect = higher value | B-score at 10 µM | hit rate 0.13% among 310,000 | AID 2550, 2010;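 active = B-score of the integrated fluorescence ratio above library mean plus 3 SD, and starting fluorescence ratio within library mean plus 5 SD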;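 note: higher score means more depolarization so channel activation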
TRPC4 block = inhibitors of mouse TRPC4 channel, primary screen, Fluo4 calcium, HEK293 TRPC4beta/mu-opioid cells | Short transient receptor potential channel 4 (Mus musculus), Q9QUQ5 | hit rate 0.39% among 300,000 | DAMGO-evoked Fluo4 calcium flux; stronger effect = lower value | B-score at 10 µM;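 active = B-score over 3 SD under the library average, no early fluorescence shift, positive overall ratio signal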
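Assay system: TRPC4beta/mu-opioid receptor HEK293 cell line; compound dosing: single concentration per test compound; detection: Fluo4 Ca2+ flux fluorescence; evaluation: per-well B score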
Numbers without * were called inactive; ! = not active in a repeat.

What do the screens show for `COc1ccc(O)c(CN2CCCC(C(=O)c3ccccc3SC)C2)c1` (stereo not given)?
TRPC4 potent: inactive; TRPC4 act: inactive; TRPC6 inhibitor: inactive; TRPC6 activator: inactive; TRPC4 block: -6*

What do the screens show for `COc1ccc(C(=O)C2CCCN(CCO)C2)c(C)c1` (stereo not given)?
TRPC4 potent: inactive; TRPC4 act: 51*; TRPC6 inhibitor: inactive; TRPC6 activator: inactive; TRPC4 block: inactive

Results for O=c1[nH]c(=S)n(C2CCCCC2)c(O)c1/C=N/N1CCOCC1 ?
TRPC4 potent: inactive; TRPC4 act: inactive; TRPC6 inhibitor: inactive; TRPC6 activator: inactive; TRPC4 block: inactive

Results for COc1ccc(OC)c(N2Cc3ccccc3C2=N)c1 ?
TRPC4 potent: inactive; TRPC4 act: inactive; TRPC6 inhibitor: inactive; TRPC6 activator: inactive; TRPC4 block: -7*

Results for CNc1ccc2oc(C[C@H]3O[C@@]4(CC[C@H]3C)O[C@H]([C@H](C)C(=O)c3ccc[nH]3)[C@H](C)C[C@H]4C)nc2c1C(=O)O ?
TRPC4 potent: inactive; TRPC4 act: 148*; TRPC6 inhibitor: inactive; TRPC6 activator: inactive; TRPC4 block: inactive

What do the screens show for `FC(F)(F)Oc1ccc(NC2=NCCCS2)cc1`?
TRPC4 potent: inactive; TRPC4 act: inactive; TRPC6 inhibitor: inactive; TRPC6 activator: inactive; TRPC4 block: inactive

Results for CCC(=NC1CCN(Cc2ccccc2)CC1)c1c(O)[nH]c(=O)[nH]c1=O ?
TRPC4 potent: 10*; TRPC4 act: inactive; TRPC6 inhibitor: inactive; TRPC6 activator: inactive; TRPC4 block: inactive

Results for O=C(CCc1ccccc1)N1C[C@H]2C[C@@H](C1)c1cccc(=O)n1C2 ?
TRPC4 potent: inactive; TRPC4 act: inactive; TRPC6 inhibitor: inactive; TRPC6 activator: inactive; TRPC4 block: inactive

Results for Cc1ccc(NC(=S)NCCc2cnc[nH]2)cc1C ?
TRPC4 potent: inactive; TRPC4 act: 225*; TRPC6 inhibitor: inactive; TRPC6 activator: inactive; TRPC4 block: inactive

What do the screens show for `C#CCN1C(=O)C2(C(C#N)=C(N)OC(C)=C2C(=O)OCc2ccccc2)c2ccccc21` (stereo not given)?
TRPC4 potent: 29*; TRPC4 act: inactive; TRPC6 inhibitor: inactive; TRPC6 activator: inactive; TRPC4 block: inactive

What do the screens show for `CC1CC(C)CN(CC(=O)c2ccc(OC(F)F)cc2)C1` (stereo not given)?
TRPC4 potent: inactive; TRPC4 act: 52*; TRPC6 inhibitor: inactive; TRPC6 activator: inactive; TRPC4 block: inactive

What do the screens show for `Cc1cccc(CN2CCCC(C(=O)c3ccc(C(F)(F)F)cc3)C2)n1` (stereo not given)?
TRPC4 potent: inactive; TRPC4 act: inactive; TRPC6 inhibitor: inactive; TRPC6 activator: inactive; TRPC4 block: inactive

How did Cc1nc2ccc(P(=O)(O)O)cc2s1 do in these assays?
TRPC4 potent: inactive; TRPC4 act: inactive; TRPC6 inhibitor: inactive; TRPC6 activator: inactive; TRPC4 block: inactive

How did CCC(CO)NC(=O)C1C=C2c3cccc4[nH]cc(c34)CC2N(C)C1 (stereo not given) do in these assays?
TRPC4 potent: inactive; TRPC4 act: 73*; TRPC6 inhibitor: inactive; TRPC6 activator: inactive; TRPC4 block: inactive

How did C=CCn1c(O)c(C=NCCN2CCOCC2)c(=O)[nH]c1=S do in these assays?
TRPC4 potent: 10*; TRPC4 act: inactive; TRPC6 inhibitor: inactive; TRPC6 activator: inactive; TRPC4 block: inactive

What do the screens show for `C#CCN(C)[C@H](C)Cc1ccccc1`?
TRPC4 potent: inactive; TRPC4 act: inactive; TRPC6 inhibitor: inactive; TRPC6 activator: inactive; TRPC4 block: inactive

How did Cc1cc(C)nc(N2Cc3ccccc3C2=N)n1 do in these assays?
TRPC4 potent: inactive; TRPC4 act: inactive; TRPC6 inhibitor: inactive; TRPC6 activator: inactive; TRPC4 block: inactive

What do the screens show for `CN(C)c1ccc(/C=C/[N+](=O)[O-])cc1`?
TRPC4 potent: inactive; TRPC4 act: inactive; TRPC6 inhibitor: inactive; TRPC6 activator: 18.8*; TRPC4 block: inactive

What do the screens show for `CN1CCN(c2c(N)c(=O)oc3ccccc23)CC1`?
TRPC4 potent: 10*; TRPC4 act: inactive; TRPC6 inhibitor: inactive; TRPC6 activator: inactive; TRPC4 block: inactive

What do the screens show for `CCC(=O)N1N=C(c2c(O)n(CCc3ccccc3)c(=O)[nH]c2=O)CC1c1ccc(OC)c(OC)c1` (stereo not given)?
TRPC4 potent: inactive; TRPC4 act: inactive; TRPC6 inhibitor: inactive; TRPC6 activator: inactive; TRPC4 block: inactive

How did Cc1c(N)c(C)c([N+](=O)[O-])c(C)c1[N+](=O)[O-] do in these assays?
TRPC4 potent: inactive; TRPC4 act: inactive; TRPC6 inhibitor: inactive; TRPC6 activator: inactive; TRPC4 block: -6*

How did C=CCn1c(O)c(/C=N/N2CCCCC2)c(=O)[nH]c1=O do in these assays?
TRPC4 potent: inactive; TRPC4 act: inactive; TRPC6 inhibitor: inactive; TRPC6 activator: inactive; TRPC4 block: inactive

What do the screens show for `Cc1ccc2c(c1)C1CN(C)CCC1N2C(=O)c1cn(-c2ccccc2)nc1-c1ccccc1` (stereo not given)?
TRPC4 potent: 23*; TRPC4 act: inactive; TRPC6 inhibitor: inactive; TRPC6 activator: inactive; TRPC4 block: inactive

Results for C/C(=C\c1ccc(N(C)C)cc1)[N+](=O)[O-] ?
TRPC4 potent: inactive; TRPC4 act: inactive; TRPC6 inhibitor: inactive; TRPC6 activator: inactive; TRPC4 block: inactive

Results for Cc1ccccc1CCNCc1ccc(Br)cc1 ?
TRPC4 potent: inactive; TRPC4 act: inactive; TRPC6 inhibitor: inactive; TRPC6 activator: inactive; TRPC4 block: inactive

Results for COc1ccc(C(=O)C2CCCN(C3CSCCSC3)C2)c(C)c1 (stereo not given) ?
TRPC4 potent: inactive; TRPC4 act: 59*; TRPC6 inhibitor: inactive; TRPC6 activator: inactive; TRPC4 block: inactive

How did CC1=CC(=C2C(=O)NC(=S)NC2=O)C=C(C(F)(F)F)N1CCc1ccccc1 do in these assays?
TRPC4 potent: inactive; TRPC4 act: inactive; TRPC6 inhibitor: inactive; TRPC6 activator: inactive; TRPC4 block: inactive

What do the screens show for `CC[C@@H](CO)NC(=O)[C@@H]1C=C2c3cccc4c3c(cn4C)C[C@H]2N(C)C1`?
TRPC4 potent: inactive; TRPC4 act: 154*!; TRPC6 inhibitor: inactive; TRPC6 activator: inactive; TRPC4 block: inactive
